Laboratory results as given in ChEMBL document CHEMBL2375292, “Biaryl tetrazolyl ureas as inhibitors of endocannabinoid metabolism: modulation at the N-portion and distal phenyl ring” (Eur J Med Chem, 2013).

Target: T1, Transient receptor potential cation channel subfamily A member 1 (Rattus norvegicus, UniProt Q6RI86)
Assay: Agonist activity at rat TRPA1 receptor expressed in HEK293 cells assessed as increase in intracellular Ca2+ concentration by spectrofluorimetric analysis
Type: cell-based
Outline: (§1)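 HEK293 cells stably transfected with human TRPV1 or rat TRPA1 cDNA (pcDNA3, G-418 selection) were loaded 1 h at room temperature with Fluo-4-AM, washed and suspended in Tyrode's buffer pH 7.4. [Ca²⁺]i was read by stirred-cuvette spectrofluorimetry before and after adding test compound at various concentrations. Signal from untransfected cells was subtracted. Efficacy was taken as percent of ionomycin (4 µM) for TRPV1 and percent of allyl isothiocyanate (100 µM) for TRPA1; EC50 was also derived.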

T1 sequence (Q6RI86 whole entry): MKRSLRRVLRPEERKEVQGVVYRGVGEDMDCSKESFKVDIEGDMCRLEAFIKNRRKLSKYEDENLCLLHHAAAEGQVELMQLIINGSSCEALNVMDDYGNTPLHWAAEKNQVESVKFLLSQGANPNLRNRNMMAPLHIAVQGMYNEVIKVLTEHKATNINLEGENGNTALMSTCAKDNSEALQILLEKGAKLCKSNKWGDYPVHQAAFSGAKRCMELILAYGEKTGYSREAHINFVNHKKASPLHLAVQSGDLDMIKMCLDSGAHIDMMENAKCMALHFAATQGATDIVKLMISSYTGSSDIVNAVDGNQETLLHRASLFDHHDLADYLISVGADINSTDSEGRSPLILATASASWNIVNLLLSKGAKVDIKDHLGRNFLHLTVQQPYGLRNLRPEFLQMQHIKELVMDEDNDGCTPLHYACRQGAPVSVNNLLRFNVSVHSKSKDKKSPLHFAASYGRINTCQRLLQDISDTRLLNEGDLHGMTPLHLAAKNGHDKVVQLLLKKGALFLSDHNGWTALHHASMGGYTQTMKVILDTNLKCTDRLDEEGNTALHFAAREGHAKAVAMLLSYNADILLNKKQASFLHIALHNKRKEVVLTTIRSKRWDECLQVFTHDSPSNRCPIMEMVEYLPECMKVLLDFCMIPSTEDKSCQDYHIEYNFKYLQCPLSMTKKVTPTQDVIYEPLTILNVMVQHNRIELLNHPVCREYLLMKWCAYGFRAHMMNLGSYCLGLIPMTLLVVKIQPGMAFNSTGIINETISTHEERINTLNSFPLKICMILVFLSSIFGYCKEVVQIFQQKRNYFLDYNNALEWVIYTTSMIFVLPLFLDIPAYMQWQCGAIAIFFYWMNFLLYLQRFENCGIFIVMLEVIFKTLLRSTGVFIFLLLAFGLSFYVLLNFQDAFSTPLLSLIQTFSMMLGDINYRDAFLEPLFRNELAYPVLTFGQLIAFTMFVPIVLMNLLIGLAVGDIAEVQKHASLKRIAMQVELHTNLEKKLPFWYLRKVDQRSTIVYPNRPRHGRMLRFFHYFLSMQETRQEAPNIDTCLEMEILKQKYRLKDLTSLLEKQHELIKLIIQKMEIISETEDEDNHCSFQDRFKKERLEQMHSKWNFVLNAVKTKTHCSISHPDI

Row | EC50 [µM] | SMILES
1 | 48.7 | Cc1ccccc1-c1ccc(Cc2nnnn2C(=O)N(C)C)cc1
2 | 15 | Cc1cccc(-c2ccc(Cc3nnn(C(=O)N(C)C)n3)cc2)c1
3 | 24.4 | CN(C)C(=O)n1nnc(Cc2ccc(-c3ccc(CO)cc3)cc2)n1
4 | 20.1 | CN(C)C(=O)n1nnc(Cc2ccc(-c3ccccc3)cc2)n1
5 | 6.5 | O=C(N1CCCCC1)n1nnnc1Cc1ccc(-c2ccccc2)cc1
6 | 50.1 | CN(C)C(=O)n1nnnc1Cc1ccc(-c2cccc(C(N)=O)c2)cc1
7 | 15.9 | Cc1ccccc1-c1ccc(Cc2nnn(C(=O)N(C)C)n2)cc1
8 | 13.5 | CN(Cc1ccc2ccccc2c1)C(=O)n1nnnc1Cc1ccc(-c2ccccc2)cc1
9 | 19.7 | Cc1ccc(-c2ccc(Cc3nnnn3C(=O)N(C)C)cc2)cc1
10 | 59.7 | CN(C)C(=O)n1nnnc1Cc1ccc(-c2ccccc2O)cc1
11 | 53.3 | CN(C)C(=O)n1nnc(Cc2ccc(-c3ccccc3O)cc2)n1
12 | 20.1 | CN(CCCCc1ccccc1)C(=O)n1nnnc1Cc1ccc(-c2ccccc2)cc1
13 | 26.9 | CN(C)C(=O)n1nnnc1Cc1ccc(-c2ccccc2)cc1
14 | 24.2 | CN(C)C(=O)n1nnnc1Cc1ccc(-c2ccc(CO)cc2)cc1

Target: Transient receptor potential cation channel subfamily A member 1 (Rattus norvegicus) (UniProt Q6RI86)
Assay: Agonist activity at rat TRPA1 receptor expressed in HEK293 cells assessed as increase in intracellular Ca2+ concentration by spectrofluorimetric analysis relative to allyl isothiocyanate
Type: cell-based
Outline: as §1

Sequence of Transient receptor potential cation channel subfamily A member 1 (Rattus norvegicus) (Q6RI86 whole entry): as above

Row | Efficacy [%] | SMILES
15 | 349 | Cc1ccccc1-c1ccc(Cc2nnnn2C(=O)N(C)C)cc1
16 | 187 | Cc1cccc(-c2ccc(Cc3nnn(C(=O)N(C)C)n3)cc2)c1
17 | 67.3 | CN(C)C(=O)n1nnc(Cc2ccc(-c3ccc(CO)cc3)cc2)n1
18 | 186 | CN(C)C(=O)n1nnc(Cc2ccc(-c3ccccc3)cc2)n1
19 | 106 | O=C(N1CCCCC1)n1nnnc1Cc1ccc(-c2ccccc2)cc1
20 | 30.7 | CN(C)C(=O)n1nnnc1Cc1ccc(-c2cccc(C(N)=O)c2)cc1
21 | 202 | Cc1ccccc1-c1ccc(Cc2nnn(C(=O)N(C)C)n2)cc1
22 | 53.9 | CN(Cc1ccc2ccccc2c1)C(=O)n1nnnc1Cc1ccc(-c2ccccc2)cc1
23 | 388 | Cc1ccc(-c2ccc(Cc3nnnn3C(=O)N(C)C)cc2)cc1
24 | 228 | CN(C)C(=O)n1nnnc1Cc1ccc(-c2ccccc2O)cc1
25 | 445 | CN(C)C(=O)n1nnc(Cc2ccc(-c3ccccc3O)cc2)n1
26 | 89.9 | CN(CCCCc1ccccc1)C(=O)n1nnnc1Cc1ccc(-c2ccccc2)cc1
27 | 101 | CN(C)C(=O)n1nnnc1Cc1ccc(-c2ccccc2)cc1
28 | 58.7 | CN(C)C(=O)n1nnnc1Cc1ccc(-c2ccc(CO)cc2)cc1

Target: T2, Transient receptor potential cation channel subfamily V member 1 (Homo sapiens, UniProt Q8NER1)
Assay: Antagonist activity at human TRPV1 receptor expressed in HEK293 cells assessed as inhibition of capsaicin-induced intracellular Ca2+ elevation incubated for 5 mins prior to capsaicin-stimulation by spectrofluorimetric analysis
Type: cell-based
Outline: (§2)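 Fluo-4-loaded HEK293 cells stably expressing human TRPV1 or rat TRPA1, in Tyrode's buffer pH 7.4, received test compound in the cuvette 5 min before agonist: capsaicin 0.1 µM for TRPV1, AITC 100 µM for TRPA1. The [Ca²⁺]i rise with agonist alone was set to 100%. IC50 came from a variable-slope sigmoidal fit. Untransfected-cell signal was subtracted.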

T2 sequence (Q8NER1 whole entry): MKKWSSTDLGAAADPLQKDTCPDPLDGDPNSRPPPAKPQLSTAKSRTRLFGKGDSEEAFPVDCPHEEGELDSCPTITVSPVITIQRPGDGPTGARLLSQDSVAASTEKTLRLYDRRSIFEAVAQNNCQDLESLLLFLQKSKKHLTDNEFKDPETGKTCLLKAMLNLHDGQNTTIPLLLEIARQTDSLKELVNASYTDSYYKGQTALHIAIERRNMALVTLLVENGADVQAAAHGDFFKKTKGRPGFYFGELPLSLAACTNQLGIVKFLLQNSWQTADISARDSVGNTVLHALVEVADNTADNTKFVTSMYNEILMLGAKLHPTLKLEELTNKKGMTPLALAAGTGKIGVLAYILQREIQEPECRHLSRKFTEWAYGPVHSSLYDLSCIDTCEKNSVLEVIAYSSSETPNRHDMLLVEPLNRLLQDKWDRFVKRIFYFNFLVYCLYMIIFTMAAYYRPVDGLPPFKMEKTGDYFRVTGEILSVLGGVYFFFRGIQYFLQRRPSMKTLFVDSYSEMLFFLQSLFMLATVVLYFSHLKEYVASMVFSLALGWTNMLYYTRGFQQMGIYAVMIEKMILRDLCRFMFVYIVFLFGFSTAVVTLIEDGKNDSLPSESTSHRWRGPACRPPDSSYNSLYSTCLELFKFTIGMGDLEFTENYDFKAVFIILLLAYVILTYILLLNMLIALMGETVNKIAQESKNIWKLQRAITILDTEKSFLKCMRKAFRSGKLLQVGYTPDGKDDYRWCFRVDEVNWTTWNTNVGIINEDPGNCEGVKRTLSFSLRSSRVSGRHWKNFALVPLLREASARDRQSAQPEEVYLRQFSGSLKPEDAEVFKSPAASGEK

Row | IC50 [µM] | SMILES
29 | > 100 | Cc1ccccc1-c1ccc(Cc2nnnn2C(=O)N(C)C)cc1
30 | 78.9 | Cc1cccc(-c2ccc(Cc3nnn(C(=O)N(C)C)n3)cc2)c1
31 | > 100 | CN(C)C(=O)n1nnc(Cc2ccc(-c3ccc(CO)cc3)cc2)n1
32 | 31.3 | CN(C)C(=O)n1nnc(Cc2ccc(-c3ccccc3)cc2)n1
33 | 22.6 | O=C(N1CCCCC1)n1nnnc1Cc1ccc(-c2ccccc2)cc1
34 | > 100 | CN(C)C(=O)n1nnnc1Cc1ccc(-c2cccc(C(N)=O)c2)cc1
35 | > 100 | Cc1ccccc1-c1ccc(Cc2nnn(C(=O)N(C)C)n2)cc1
36 | 7.6 | CN(Cc1ccc2ccccc2c1)C(=O)n1nnnc1Cc1ccc(-c2ccccc2)cc1
37 | > 100 | Cc1ccc(-c2ccc(Cc3nnnn3C(=O)N(C)C)cc2)cc1
38 | > 100 | CN(C)C(=O)n1nnnc1Cc1ccc(-c2ccccc2O)cc1
39 | > 100 | CN(C)C(=O)n1nnc(Cc2ccc(-c3ccccc3O)cc2)n1
40 | 7.1 | CN(CCCCc1ccccc1)C(=O)n1nnnc1Cc1ccc(-c2ccccc2)cc1
41 | > 100 | CN(C)C(=O)n1nnnc1Cc1ccc(-c2ccccc2)cc1
42 | > 100 | CN(C)C(=O)n1nnnc1Cc1ccc(-c2ccc(CO)cc2)cc1

Target: T2, Transient receptor potential cation channel subfamily V member 1
Assay: Agonist activity at human TRPV1 receptor expressed in HEK293 cells assessed as increase in intracellular Ca2+ concentration by spectrofluorimetric analysis
Type: cell-based
Outline: as §1

Row | EC50 [µM] | SMILES
43 | 5 | CN(C)C(=O)n1nnc(Cc2ccc(-c3ccccc3)cc2)n1
44 | 5.9 | O=C(N1CCCCC1)n1nnnc1Cc1ccc(-c2ccccc2)cc1
45 | 32.3 | CN(C)C(=O)n1nnnc1Cc1ccc(-c2cccc(C(N)=O)c2)cc1
46 | 2.5 | CN(Cc1ccc2ccccc2c1)C(=O)n1nnnc1Cc1ccc(-c2ccccc2)cc1
47 | 22.5 | Cc1ccc(-c2ccc(Cc3nnnn3C(=O)N(C)C)cc2)cc1
48 | 1.5 | CN(CCCCc1ccccc1)C(=O)n1nnnc1Cc1ccc(-c2ccccc2)cc1

Target: T2, Transient receptor potential cation channel subfamily V member 1
Assay: Agonist activity at human TRPV1 receptor expressed in HEK293 cells assessed as increase in intracellular Ca2+ concentration by spectrofluorimetric analysis relative to ionomycin
Type: cell-based
Outline: as §1

Row | Efficacy [%] | SMILES
49 | < 10 | Cc1ccccc1-c1ccc(Cc2nnnn2C(=O)N(C)C)cc1
50 | < 10 | Cc1cccc(-c2ccc(Cc3nnn(C(=O)N(C)C)n3)cc2)c1
51 | < 10 | CN(C)C(=O)n1nnc(Cc2ccc(-c3ccc(CO)cc3)cc2)n1
52 | 14.5 | CN(C)C(=O)n1nnc(Cc2ccc(-c3ccccc3)cc2)n1
53 | 67.4 | O=C(N1CCCCC1)n1nnnc1Cc1ccc(-c2ccccc2)cc1
54 | 21.3 | CN(C)C(=O)n1nnnc1Cc1ccc(-c2cccc(C(N)=O)c2)cc1
55 | < 10 | Cc1ccccc1-c1ccc(Cc2nnn(C(=O)N(C)C)n2)cc1
56 | 34.1 | CN(Cc1ccc2ccccc2c1)C(=O)n1nnnc1Cc1ccc(-c2ccccc2)cc1
57 | 28 | Cc1ccc(-c2ccc(Cc3nnnn3C(=O)N(C)C)cc2)cc1
58 | < 10 | CN(C)C(=O)n1nnnc1Cc1ccc(-c2ccccc2O)cc1
59 | < 10 | CN(C)C(=O)n1nnc(Cc2ccc(-c3ccccc3O)cc2)n1
60 | 45.7 | CN(CCCCc1ccccc1)C(=O)n1nnnc1Cc1ccc(-c2ccccc2)cc1
61 | < 10 | CN(C)C(=O)n1nnnc1Cc1ccc(-c2ccccc2)cc1
62 | < 10 | CN(C)C(=O)n1nnnc1Cc1ccc(-c2ccc(CO)cc2)cc1

Target: T3, Monoglyceride lipase (Homo sapiens, UniProt Q99685)
T3 sequence (Q99685 whole entry): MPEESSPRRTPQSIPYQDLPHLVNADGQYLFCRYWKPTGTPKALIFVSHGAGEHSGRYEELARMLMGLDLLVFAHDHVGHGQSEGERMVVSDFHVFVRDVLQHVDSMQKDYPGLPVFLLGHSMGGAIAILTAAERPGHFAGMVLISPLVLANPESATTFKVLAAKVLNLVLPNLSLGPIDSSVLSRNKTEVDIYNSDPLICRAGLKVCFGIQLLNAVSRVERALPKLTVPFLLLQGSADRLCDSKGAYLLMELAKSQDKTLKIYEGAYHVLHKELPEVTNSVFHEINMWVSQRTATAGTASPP
Assay: Inhibition of MAGL (unknown origin) expressed in African green monkey COS7 cell cytosolic fraction assessed as [3H]2-AG hydrolysis to [3H]arachidonic acid after 20 mins by beta counting analysis
Set-up: species or system COS-7

Row | IC50 [µM] | SMILES
63 | > 1 | Cc1ccccc1-c1ccc(Cc2nnnn2C(=O)N(C)C)cc1
64 | > 1 | O=C(N1CCCCC1)n1nnnc1Cc1ccc(-c2ccccc2)cc1
65 | > 1 | CN(C)C(=O)n1nnnc1Cc1ccc(-c2cccc(C(N)=O)c2)cc1
66 | > 1 | CN(Cc1ccc2ccccc2c1)C(=O)n1nnnc1Cc1ccc(-c2ccccc2)cc1
67 | > 1 | Cc1ccc(-c2ccc(Cc3nnnn3C(=O)N(C)C)cc2)cc1
68 | > 1 | CN(C)C(=O)n1nnnc1Cc1ccc(-c2ccccc2O)cc1
69 | > 1 | CN(CCCCc1ccccc1)C(=O)n1nnnc1Cc1ccc(-c2ccccc2)cc1
70 | > 1 | CN(C)C(=O)n1nnnc1Cc1ccc(-c2ccc(CO)cc2)cc1

Target: T4, Fatty-acid amide hydrolase 1 (Rattus norvegicus, UniProt P97612)
T4 sequence (P97612 whole entry): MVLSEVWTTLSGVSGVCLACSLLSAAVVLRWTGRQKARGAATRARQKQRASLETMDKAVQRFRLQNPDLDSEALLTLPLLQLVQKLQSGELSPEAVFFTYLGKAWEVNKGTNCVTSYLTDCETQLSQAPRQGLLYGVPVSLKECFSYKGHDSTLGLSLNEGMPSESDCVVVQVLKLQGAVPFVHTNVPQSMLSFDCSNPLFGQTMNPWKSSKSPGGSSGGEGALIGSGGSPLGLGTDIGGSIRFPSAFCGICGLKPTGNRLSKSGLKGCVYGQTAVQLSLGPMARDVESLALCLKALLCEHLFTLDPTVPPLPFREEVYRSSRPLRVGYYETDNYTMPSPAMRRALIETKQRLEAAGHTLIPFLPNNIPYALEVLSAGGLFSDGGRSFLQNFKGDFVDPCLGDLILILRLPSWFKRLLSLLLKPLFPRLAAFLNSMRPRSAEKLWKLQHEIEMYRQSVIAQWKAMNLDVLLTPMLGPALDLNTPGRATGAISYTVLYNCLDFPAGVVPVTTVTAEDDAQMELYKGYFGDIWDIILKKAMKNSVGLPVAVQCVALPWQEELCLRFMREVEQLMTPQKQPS
Assay: Inhibition of FAAH in rat brain membranes assessed as [14C]AEA hydrolysis to [14C]Ethanolamine after 30 mins by scintillation counting analysis
Type: cell membranes
Outline: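 Rat brain membranes were incubated with [¹⁴C]AEA in 50 mM Tris-HCl pH 9 for 30 min at 37 °C. Released [¹⁴C]ethanolamine in the aqueous phase was counted by scintillation after CHCl₃/CH₃OH 2/1 extraction. IC50 was the concentration giving 50% inhibition.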

Row | IC50 [µM] | SMILES
71 | 0.0355 | Cc1ccccc1-c1ccc(Cc2nnnn2C(=O)N(C)C)cc1
72 | 0.0485 | Cc1cccc(-c2ccc(Cc3nnn(C(=O)N(C)C)n3)cc2)c1
73 | 0.0075 | CN(C)C(=O)n1nnc(Cc2ccc(-c3ccc(CO)cc3)cc2)n1
74 | 0.0382 | O=C(N1CCCCC1)n1nnnc1Cc1ccc(-c2ccccc2)cc1
75 | 0.011 | CN(C)C(=O)n1nnnc1Cc1ccc(-c2cccc(C(N)=O)c2)cc1
76 | 0.0517 | Cc1ccccc1-c1ccc(Cc2nnn(C(=O)N(C)C)n2)cc1
77 | 0.0867 | CN(Cc1ccc2ccccc2c1)C(=O)n1nnnc1Cc1ccc(-c2ccccc2)cc1
78 | 0.0071 | Cc1ccc(-c2ccc(Cc3nnnn3C(=O)N(C)C)cc2)cc1
79 | 0.0156 | CN(C)C(=O)n1nnnc1Cc1ccc(-c2ccccc2O)cc1
80 | 0.0402 | CN(C)C(=O)n1nnc(Cc2ccc(-c3ccccc3O)cc2)n1
81 | 0.0213 | CN(CCCCc1ccccc1)C(=O)n1nnnc1Cc1ccc(-c2ccccc2)cc1
82 | 0.0374 | CN(C)C(=O)n1nnnc1Cc1ccc(-c2ccc(CO)cc2)cc1

Target: T1, Transient receptor potential cation channel subfamily A member 1
Assay: Antagonist activity at rat TRPA1 receptor expressed in HEK293 cells assessed as inhibition of allyl isothiocyanate-induced intracellular Ca2+ elevation incubated for 5 mins prior to allyl isothiocyanate-stimulation by spectrofluorimetric analysis
Type: cell-based
Outline: as §2

Row | IC50 [µM] | SMILES
83 | 45.2 | Cc1ccccc1-c1ccc(Cc2nnnn2C(=O)N(C)C)cc1
84 | 17.8 | Cc1cccc(-c2ccc(Cc3nnn(C(=O)N(C)C)n3)cc2)c1
85 | 70.6 | CN(C)C(=O)n1nnc(Cc2ccc(-c3ccc(CO)cc3)cc2)n1
86 | 11.2 | CN(C)C(=O)n1nnc(Cc2ccc(-c3ccccc3)cc2)n1
87 | 12.5 | O=C(N1CCCCC1)n1nnnc1Cc1ccc(-c2ccccc2)cc1
88 | > 100 | CN(C)C(=O)n1nnnc1Cc1ccc(-c2cccc(C(N)=O)c2)cc1
89 | 18.9 | Cc1ccccc1-c1ccc(Cc2nnn(C(=O)N(C)C)n2)cc1
90 | 15 | CN(Cc1ccc2ccccc2c1)C(=O)n1nnnc1Cc1ccc(-c2ccccc2)cc1
91 | 15.9 | Cc1ccc(-c2ccc(Cc3nnnn3C(=O)N(C)C)cc2)cc1
92 | > 100 | CN(C)C(=O)n1nnnc1Cc1ccc(-c2ccccc2O)cc1
93 | 28 | CN(C)C(=O)n1nnc(Cc2ccc(-c3ccccc3O)cc2)n1
94 | 83.7 | CN(CCCCc1ccccc1)C(=O)n1nnnc1Cc1ccc(-c2ccccc2)cc1
95 | 49.4 | CN(C)C(=O)n1nnnc1Cc1ccc(-c2ccccc2)cc1
96 | 52.6 | CN(C)C(=O)n1nnnc1Cc1ccc(-c2ccc(CO)cc2)cc1
